Source: PubChem BioAssay (The Scripps Research Institute Molecular Screening Center)
S1P3 ag: S1P3 (human) receptor agonism; AID 373; Q99500; S1P3 NFAT-BLA reporter cells, FRET ratio; relative to 1 µM S1P, basal subtracted; hit rate 0.1% among 60,000; activation, % at 4.5 µM;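 active means activation above the screen-wide mean plus 3 SD, cut at about 4.5% in these data, passing the limit was not always enough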
Target sequence (Q99500 whole entry, looked up): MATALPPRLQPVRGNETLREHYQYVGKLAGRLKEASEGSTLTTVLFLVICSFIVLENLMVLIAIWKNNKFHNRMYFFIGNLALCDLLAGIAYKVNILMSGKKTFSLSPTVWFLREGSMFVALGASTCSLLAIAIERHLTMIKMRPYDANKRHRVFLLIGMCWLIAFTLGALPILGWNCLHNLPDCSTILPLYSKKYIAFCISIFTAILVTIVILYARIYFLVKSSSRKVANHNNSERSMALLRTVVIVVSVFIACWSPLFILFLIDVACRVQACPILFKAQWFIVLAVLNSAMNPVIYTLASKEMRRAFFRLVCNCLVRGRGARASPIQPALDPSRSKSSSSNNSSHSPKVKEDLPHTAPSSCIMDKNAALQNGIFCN
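Material: Human S1P3 NFAT-BLA reporter CHO cells | Incubation: Overnight plating, 4 h compound 37 °C, 2 h substrate RT | Signal: FRET β-lactamase substrate fluorescence, excitation 405 nm, 460/535 nm emission ratio, background-subtracted | Compound: 4.5 µM final, single dose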
5-HT1A blocker: blocks the human serotonin 5-HT1a receptor. P08908. CHO 5-HT1a Ga15 NFAT-bla reporter, antagonist mode. inhibition, % at 10 µM. hit rate 0.68% among 62,000. AID 612;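 active means inhibition above the mean of all tested compounds plus 3 SD, cut at about 43% in these data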;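 further: receptor stimulated by 5-CT agonist at 100 nM near EC80; beta-lactamase reporter measured by ratiometric fluorescence of a cleavable substrate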
S1P1 ag-PAM: activates or potentiates agonism at human S1P1 receptor; P21453; S1P1 CRE-bla cells, forskolin, beta-lactamase FRET, potentiator mode; S1P1 agonist co-added at EC20, 2 nM; 100% = saturating reference agonist, 0% = basal; activation, % at 9.5 µM; hit rate 0.57% among 56,000; AID 449;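 active means activation above a cutoff set at the mean activation of all tested compounds plus 3 SD, cut at about 54% in these data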;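 further: forskolin at 4 µM as EC80 and the EC20 agonist is SEW2871; 100% = SEW2871 at its EC100 plus forskolin at EC80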
HTR1A agonist: 5-HT1a (human) receptor agonism | CHO 5-HT1a Ga15 NFAT-bla reporter, FRET ratio; 0% basal, 100% maximal reference agonist | hit rate 0.56% among 65,000 | activation, % at 10 µM | AID 567;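 active means activation above the screen-wide mean activation plus 3 SD, cut at about 19% in these data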;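 further: 0% = DMSO wells and 100% = 5-CT at EC100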
5HT1E antag: antagonists of human 5-HT1E serotonin receptor | P28566 | inhibition, % at 6 µM | AID 571 | CHO 5-HT1E Ga15 NFAT-bla reporter, FRET, antagonist | hit rate 0.99% among 65,000;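 active means inhibition above a set limit, the mean inhibition across every tested compound plus 3 SD, cut at about 29% in these data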;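 further: signal is the 460 over 535 nm emission ratio of beta-lactamase substrate; 0% = agonist plus DMSO wells and 100% = wells without agonist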
HTR1E agonist: agonists of human 5-HT1E serotonin receptor; P28566; CHO 5-HT1E Ga15 NFAT-bla reporter, FRET; 0% DMSO wells, 100% control agonist wells; activation, % at 6 µM; hit rate 0.69% among 65,000;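 active means activation above a set limit, the screen-wide mean activation plus 3 SD, cut at about 8.5% in these data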;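 further: 100% = positive control agonist at 1 µM giving full maximal response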
Active calls of the source: *; · = no result given. A selection: hits, their analogues and other compounds. The true share with any hit is near 2.9%.

SMILES	S1P3 ag	5-HT1A blocker	S1P1 ag-PAM	HTR1A agonist	5HT1E antag	HTR1E agonist
CCC1CCCCN1C(=O)CSc1nnc(CNC(=O)COc2ccc(Cl)cc2)o1 (stereo not drawn)	·	2	·	0	3	-1
CCN(CC)C(=O)CSc1nc2ccc(NC(=O)CSc3nccn3C)cc2s1	0	0	3	3	-1	-1
COc1ccc(C(=O)/C=C\N2CCOCC2)cc1	-3	6	3	1	-4	-1
COc1ccccc1-c1cc(C(F)(F)F)nc(S(=O)(=O)CCCC(=O)N2CCOCC2)n1	0	26	-64	8	59*	5
COc1ccc(CC(C)N2CCN(Cc3ccccc3)CC2)c(OC)c1 (stereo not drawn)	-2	92*	-1	-1	5	-1
CCOc1ccc(NC(=O)CCN2CCN(c3ccccc3OC)CC2)cc1	-1	100*	-2	1	2	1
C/C(N)=C(/C#N)C(=O)CN1CCCCC1	0	0	-2	-1	-9	0
CC(C)C[C@H](N)c1nnc(S(=O)(=O)Cc2ccc(F)cc2)o1	-2	88*	5	0	43*	0
COc1ccc(-c2nnc(-c3ccc(Br)o3)o2)cc1OC	0	-10	10	0	-2	0
Fc1ccccc1COc1cccc(/C=N/n2cnnc2)c1	0	0	15	-4	-4	-2
CCOC(=O)c1ccc(N=c2sc(C(=O)OC)cc(=O)n2CCCN2CCOCC2)cc1	-2	32	25	0	40*	-2
COc1ccc(OC)c(NC(=O)C2CCCCC2C(=O)O)c1 (stereo not drawn)	0	-12	-12	0	-5	15*
CCOc1ccccc1C(=O)N1CCN(c2cccc(Cl)c2)CC1	-1	70*	-12	0	70*	1
CCN(CC)c1ccc(-c2nn3c(-c4ccccc4OC)nnc3s2)cc1	-1	70*	-90	1	67*	1
O=C(CCSc1nc(-c2ccco2)cc(C(F)(F)F)n1)N1CCCc2ccccc21	0	-4	·	-1	7	1
CCn1cnc2sc(C(=O)N(Cc3ccc(N(C)C)cc3)Cc3ccco3)c(C)c2c1=O	-1	-6	-27	2	40*	0
Nc1nc(SCC(=O)NCCCO)nc2sc3c(c12)CCC3	-1	9	·	0	-4	0
Cc1ccc(C(=O)CC2(O)C(=O)N(Cc3ccccc3Cl)c3ccccc32)o1 (stereo not drawn)	-1	-2	10	0	8	16*
Cc1ccc(NC(=O)CC2Nc3ccccc3NC2=O)cc1Cl (stereo not drawn)	5.9*	-15	-82	34*	11	14*
O=C1CC(c2cccnc2)c2cc3c(cc2N1)OCO3 (stereo not drawn)	-2	-3	-14	0	-3	1
COc1ccc(Nc2nc3c(c(=O)n(C)c(=O)n3C)n2CCO)cc1	0	-7	-21	-4	-10	3
COc1ccc(OCC(O)Cn2c(=N)n(Cc3ccccc3)c3ccccc32)cc1 (stereo not drawn)	-1	48*	9	-3	12	-2
COc1ccc2nc(NC(=O)C(NS(=O)(=O)c3cccs3)C(C)C)sc2c1 (stereo not drawn)	0	13	0	-3	4	0
Cc1nnc(SCC(=O)N2CCN(Cc3ccccc3)CC2)s1	0	-5	·	0	-8	0
CCCc1cc(C(N)=O)c(NC(C)=O)s1	-1	-14	12	-2	11	0
SMILES	S1P3 ag	5-HT1A blocker	S1P1 ag-PAM	HTR1A agonist	5HT1E antag	HTR1E agonist
COc1ccc(OC)c(CN2CCN(c3ccccc3OC)CC2)c1	-1	53*	-3	-2	7	5
CCCC(=O)Nc1ccc(-c2nc3cc(C)c(C)cc3o2)c(O)c1	-1	-9	38	-1	-7	0
CCCCC(c1nnnn1C1CCCC1)N1CCN(C2CCCCC2)CC1 (stereo not drawn)	0	50*	-5	-1	5	0
CCN1CCn2c1nc(N1CCCCC1)nc2=O	-1	7	-18	1	-9	9.4*
O=S(=O)(Nc1ccc(N2CCOCC2)cc1)c1cccs1	-1	-10	12	-2	6	10*
O=C(Nc1ccc2oc(-c3ccccc3Cl)nc2c1)c1cncc(Br)c1	0	-8	-16	64*	2	0
O=C(CSCc1cccc(Br)c1)N1CCOCC1	-1	-5	2	-3	-3	0
COC(=O)C1=C(N)n2c(s/c(=C\c3cccnc3)c2=O)=C(C(=O)OC)C1c1cccnc1 (stereo not drawn)	-1	5	0	-3	7	1
COc1ccc(C2=NOC(C(=O)NCc3ccccc3)C2)cc1 (stereo not drawn)	0	30	15	-3	39*	0
CC1=C(C(=O)OCc2ccc3c(c2)OCO3)C(c2ccc(Cl)cc2)NC(=O)N1 (stereo not drawn)	-2	50*	113*	0	43*	0
c1ccc(N2CCN(Cc3cn4cccnc4n3)CC2)cc1	0	-3	-2	-1	7	59*
O=C(CN1CCCCC1)Nc1cccc(-n2cnnn2)c1	-1	11	-7	-1	14	0
C=CCc1ccccc1OCC(O)CN1CCN(c2ccc(C)cc2)CC1 (stereo not drawn)	-1	73*	-8	-1	6	0
COC(=O)c1cc(-c2c(C)oc3cc(O)ccc3c2=O)c(C)o1	0	0	-28	51*	1	0
CCOc1ccc(C(=O)Nc2c(C(N)=O)oc3ccccc23)cc1	0	-4	54*	-5	12	0
CCOc1ccccc1N1CCN(Cc2cccc(OC)c2OC)CC1	-2	58*	-9	-4	13	1
COc1ccc(C(=O)N2c3cc4c(cc3C(C)=CC2(C)C)OCO4)cc1	-1	54*	40	-1	5	-1
CC(C)(C)C1CCC2(CC1)C(C#N)=C(SCC(=O)Nc1ccccc1)NC(=O)C2C#N (stereo not drawn)	-4	·	79*	9	8	1
CCCNC(=O)CCC(=O)Nc1ncc(-c2ccc(C)cc2)n1C	-2	2	21	-4	16	0
CCOC(=O)c1ccc(NC(=O)C2CC2)cc1	-1	28	-16	0	2	1
CCOC(=O)C(CC)Sc1nc(-c2ccc(OC)cc2)nc2c1c(=O)n(C)c(=O)n2C (stereo not drawn)	0	17	8	-2	4	0
